# Laboratory results as given in ChEMBL document CHEMBL1145012, “New benzo[h][1,6]naphthyridine and azepino[3,2-c]quinoline derivatives as selective antagonists of 5-HT4 receptors: binding profile and pharmacological characterization” (J Med Chem, 2003).
# Columns and labels:
# [1] = target: 5-hydroxytryptamine receptor 4 (Cavia porcellus) (UniProt O70528); assay: Ability to displace [3H]GR-113808 from 5-hydroxytryptamine 4 receptor at concentration of 10e-6 M in guinea pig
# Procedure, shortened: (§1)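 Guinea pig striatal membranes (males, 220–224 g) in 50 mM HEPES pH 7.4, incubated in duplicate at 37 °C for 30 min with 0.6 nM [3H]GR 113808. Filtration on polyethylenimine-soaked GF/B filters. Nonspecific binding with 10 μM 5-HT. Screened as percent inhibition at 10⁻⁶ and 10⁻⁸ M; Ki derived for compounds giving over 40% inhibition at 10⁻⁸ M.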
# [2] = target: 5-hydroxytryptamine receptor 4 (Cavia porcellus) (UniProt O70528); assay: Ability to displace [3H]GR-113808 from 5-hydroxytryptamine 4 receptor at concentration of 10e-8 M in guinea pig; procedure, shortened: as §1
# [3] = system: Mus musculus; assay: Antinociceptive activity in the mouse writhing test after intraperitoneal dose of 0.01 mg/kg; format: functional
# Procedure, shortened: (§2)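 Male OF1 mice (20–24 g), groups of eight. Compounds in saline given ip (10 mL/kg) 15 min before ip 0.6% aqueous acetic acid (10 mL/kg). Stretches per animal counted over 10 min, starting 10 min after acid. Stretch defined as back arching, pelvic rotation and hind limb extension. Data are mean ± SEM; ANOVA then Fisher PLSD.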
# [4] = system: Mus musculus; assay: Antinociceptive activity in the mouse writhing test after intraperitoneal dose of 0.1 mg/kg; format: functional; procedure, shortened: as §2
# [5] = system: Mus musculus; assay: Antinociceptive activity in the mouse writhing test after intraperitoneal dose of 1 mg/kg; format: functional; procedure, shortened: as §2
# [6] = system: Mus musculus; assay: Antinociceptive activity in the mouse writhing test before administration of the compound; format: functional; procedure, shortened: as §2
# [7] = system: Mus musculus; assay: Antinociceptive activity in the mouse writhing test after intraperitoneal dose of 30 mg/kg; format: functional; procedure, shortened: as §2
# [8] = target: 5-hydroxytryptamine receptor 4 (Cavia porcellus, UniProt O70528); assay: Ability to displace [3H]GR-113808 from 5-hydroxytryptamine 4 receptor; procedure, shortened: as §1
# [9] = system: Mus musculus; assay: Antinociceptive activity in the mouse writhing test after intraperitoneal dose of 5 mg/kg; format: functional; procedure, shortened: as §2
# [10] = system: Mus musculus; assay: Compound was tested at subtoxic dose of 25 mg/kg in mice; Symptoms are hyperactivity, irritability, stereotypy.; format: ADME, organism-based; design: dose 25 mg/kg; conditions: in vivo
# [11] = target: 5-hydroxytryptamine receptor 1A (Mus musculus, UniProt Q64264); assay: Ability to displace [3H]8-OH-DPAT from 5-hydroxytryptamine 1A receptor
# [12] = target: 5-hydroxytryptamine receptor 2A (Homo sapiens, UniProt P28223); assay: Ability to displace [3H]-ketanserin from 5-hydroxytryptamine 2A receptor
# [13] = target: 5-hydroxytryptamine receptor 2B (Homo sapiens, UniProt P41595); assay: Ability to displace [3H]5-HT from 5-hydroxytryptamine 2B receptor
# [14] = target: 5-hydroxytryptamine receptor 4 (Mus musculus, UniProt P97288); assay: Ability to displace [3H]GR-113808 from mouse 5-hydroxytryptamine 4 receptor in COS7 cells; format: cell-based, COS-7
# [15] = target: 5-hydroxytryptamine receptor 7 (Homo sapiens) (UniProt P34969); assay: Ability to displace [125I]LSD […] from 5-hydroxytryptamine 7 receptor at concentration of 10e-6 M
# [16] = target: 5-hydroxytryptamine receptor 7 (Homo sapiens) (UniProt P34969); assay: Ability to displace [125I]LSD […] from 5-hydroxytryptamine 7 receptor at concentration of 10e-8 M
# [17] = target: 5-hydroxytryptamine receptor 2C (Homo sapiens, UniProt P28335); assay: Ability to displace [3H]mesulergine from 5-hydroxytryptamine 2C receptor
# [18] = target: 5-hydroxytryptamine receptor 6 (Homo sapiens) (UniProt P50406); assay: Ability to displace [125I]LSD […] from 5-hydroxytryptamine 6 receptor at concentration of 10e-6 M
# [19] = target: 5-hydroxytryptamine receptor 6 (Homo sapiens) (UniProt P50406); assay: Ability to displace [125I]LSD […] from 5-hydroxytryptamine 6 receptor at concentration of 10e-8 M
# [20] = Lethal dose of the compound; format: ADME
# Procedure, shortened: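 Male OF1 mice (20–24 g), in groups of four, received graded ip doses (12.5, 25, 50 mg/kg) in saline (10 mL/kg).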
# [21] = target: Beta-1 adrenergic receptor (Homo sapiens) (UniProt P08588); assay: Ability to displace [3H]CGP-12177 from Beta-1 adrenergic receptor at concentration of 10e-5 M
# [22] = target: Beta-1 adrenergic receptor (Homo sapiens) (UniProt P08588); assay: Ability to displace [3H]CGP-12177 from Beta-1 adrenergic receptor at concentration of 10e-7 M
# [23] = target: Beta-2 adrenergic receptor (Homo sapiens) (UniProt P07550); assay: Ability to displace [3H]CGP-12177 from Beta-2 adrenergic receptor at concentration of 10e-7 M
# [24] = target: Beta-2 adrenergic receptor (Homo sapiens) (UniProt P07550); assay: Ability to displace [3H]-CGP-12,177 from adrenergic Beta-2 adrenergic receptor at concentration of 10e-5 M
# [25] = target: D(1A) dopamine receptor (Mus musculus, UniProt Q61616); assay: Ability to displace [3H]SCH-23390 from Dopamine receptor D1
# [26] = target: D(2) dopamine receptor (Homo sapiens, UniProt P14416); assay: Ability to displace [3H]YM-0915 from Dopamine receptor D2
# [27] = target: Sodium-dependent dopamine transporter (Rattus norvegicus) (UniProt P23977); assay: Ability to recapture DA by displace [3H]GBR-12935 from dopamine transporter at concentration of 10e-5 M
# [28] = target: Sodium-dependent dopamine transporter (Rattus norvegicus) (UniProt P23977); assay: Ability to recapture DA by displace [3H]GBR-12935 from dopamine transporter at concentration of 10e-7 M
# [29] = target: Histamine H1 receptor (Homo sapiens) (UniProt P35367); assay: Ability to displace [3H]-mepyramine from histamine H1 receptor at concentration of 10e-5 M
# [30] = target: Histamine H1 receptor (Homo sapiens) (UniProt P35367); assay: Ability to displace [3H]mepyramine from histamine H1 receptor at concentration of 10e-7 M
# [31] = target: Histamine H2 receptor (Rattus norvegicus) (UniProt P25102); assay: Ability to displace [3H]tiotidine from histamine-H2 receptor at concentration of 10e-5 M
# [32] = target: Histamine H2 receptor (Rattus norvegicus) (UniProt P25102); assay: Ability to displace [3H]tiotidine from histamine-H2 receptor at concentration of 10e-7 M
# [33] = system: Mus musculus; assay: Compound was tested at subtoxic doses of 12.5-25-50 mg/kg in mice; Symptoms are Hypoactivity,relaxation,Passivity.; format: ADME, organism-based; conditions: in vivo
# [34] = system: Mus musculus; assay: Compound was tested at toxic doses of 12.5-25-50 mg/kg in mice; Convulsions.; format: ADME, organism-based; conditions: in vivo
# [35] = system: Mus musculus; assay: Antinociceptive activity in the mouse writhing test after intraperitoneal dose of 0.1 mg/kg; p<0.05.; format: functional; procedure, shortened: as §2
# [36] = system: Mus musculus; assay: Antinociceptive activity in the mouse writhing test after intraperitoneal dose of 1 mg/kg; p<0.01; format: functional; procedure, shortened: as §2
# [37] = target: Sodium-dependent serotonin transporter (Homo sapiens) (UniProt P31645); assay: Ability to recapture 5-HT by displace [3H]paroxetine at serotonin transporter at concentration of 10e-7 M
# [38] = target: Sodium-dependent serotonin transporter (Homo sapiens) (UniProt P31645); assay: Ability to recapture 5-HT by displacing [3H]paroxetine at serotonin transporter at concentration of 10e-5 M
# [39] = target: Vasopressin V1b receptor (Rattus norvegicus, UniProt P48974); assay: Ability to displace [3H]AVP from vasopressin V1 receptor
# [40] = target: Vasopressin V2 receptor (Sus scrofa, UniProt P32307); assay: Ability to displace [3H]AVP from Vasopressin V2 receptor
# [41] = Ability to recaprure NAD using [3H]nisoxetine at concentration of 10e-5 M
# [42] = Ability to recaprure NAD using [3H]-nisoxatine at concentration of 10e-7 M
# 5-hydroxytryptamine receptor 4 (Cavia porcellus, UniProt O70528), sequence (O70528 whole entry): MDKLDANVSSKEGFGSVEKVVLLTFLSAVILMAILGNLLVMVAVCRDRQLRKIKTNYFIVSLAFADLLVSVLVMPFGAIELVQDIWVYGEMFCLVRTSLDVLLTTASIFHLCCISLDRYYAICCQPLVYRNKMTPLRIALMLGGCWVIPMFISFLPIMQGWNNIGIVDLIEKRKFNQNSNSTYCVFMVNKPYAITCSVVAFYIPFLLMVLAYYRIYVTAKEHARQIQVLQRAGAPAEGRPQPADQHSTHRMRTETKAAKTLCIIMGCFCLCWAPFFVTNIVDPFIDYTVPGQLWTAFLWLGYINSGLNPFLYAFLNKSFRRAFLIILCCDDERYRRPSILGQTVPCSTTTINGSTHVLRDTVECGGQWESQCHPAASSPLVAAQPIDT
# 5-hydroxytryptamine receptor 4 (Cavia porcellus), sequence (O70528 whole entry): as above
# Histamine H1 receptor (Homo sapiens), sequence (P35367 whole entry): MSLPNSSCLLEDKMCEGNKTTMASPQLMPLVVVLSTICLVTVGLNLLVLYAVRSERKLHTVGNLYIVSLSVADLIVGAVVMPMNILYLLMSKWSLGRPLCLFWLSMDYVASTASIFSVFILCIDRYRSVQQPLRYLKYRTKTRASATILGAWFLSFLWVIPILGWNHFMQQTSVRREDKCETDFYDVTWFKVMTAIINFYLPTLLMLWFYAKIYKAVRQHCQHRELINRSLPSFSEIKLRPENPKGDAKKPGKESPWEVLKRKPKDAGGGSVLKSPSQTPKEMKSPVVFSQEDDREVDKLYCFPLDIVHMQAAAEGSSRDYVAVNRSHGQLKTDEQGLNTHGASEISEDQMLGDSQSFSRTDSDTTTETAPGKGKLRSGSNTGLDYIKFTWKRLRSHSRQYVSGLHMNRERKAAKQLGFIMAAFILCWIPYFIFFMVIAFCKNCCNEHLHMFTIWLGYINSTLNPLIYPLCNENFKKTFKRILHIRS
# 5-hydroxytryptamine receptor 7 (Homo sapiens), sequence (P34969 whole entry): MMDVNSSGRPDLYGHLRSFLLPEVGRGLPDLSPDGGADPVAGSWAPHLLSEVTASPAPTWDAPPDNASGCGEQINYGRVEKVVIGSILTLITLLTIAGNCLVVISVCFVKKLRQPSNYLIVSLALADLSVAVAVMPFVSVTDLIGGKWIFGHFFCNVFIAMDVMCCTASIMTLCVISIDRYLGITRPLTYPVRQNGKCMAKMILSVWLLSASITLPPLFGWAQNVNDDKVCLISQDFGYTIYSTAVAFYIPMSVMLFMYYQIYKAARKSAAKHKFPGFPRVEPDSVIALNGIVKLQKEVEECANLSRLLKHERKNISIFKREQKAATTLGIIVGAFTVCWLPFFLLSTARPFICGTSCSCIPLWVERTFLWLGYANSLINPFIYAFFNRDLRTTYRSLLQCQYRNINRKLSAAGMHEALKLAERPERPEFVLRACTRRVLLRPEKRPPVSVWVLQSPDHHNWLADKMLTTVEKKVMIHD
# Histamine H2 receptor (Rattus norvegicus), sequence (P25102 whole entry): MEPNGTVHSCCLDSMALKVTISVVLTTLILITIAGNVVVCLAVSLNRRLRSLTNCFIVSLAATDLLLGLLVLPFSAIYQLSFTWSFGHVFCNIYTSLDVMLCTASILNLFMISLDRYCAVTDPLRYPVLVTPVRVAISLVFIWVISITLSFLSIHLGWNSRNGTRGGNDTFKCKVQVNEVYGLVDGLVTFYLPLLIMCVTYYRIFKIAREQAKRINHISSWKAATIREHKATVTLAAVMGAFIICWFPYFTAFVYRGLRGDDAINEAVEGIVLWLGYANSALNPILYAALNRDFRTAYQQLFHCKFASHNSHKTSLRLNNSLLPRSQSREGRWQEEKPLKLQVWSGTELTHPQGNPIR
# Beta-2 adrenergic receptor (Homo sapiens), sequence (P07550 whole entry, looked up): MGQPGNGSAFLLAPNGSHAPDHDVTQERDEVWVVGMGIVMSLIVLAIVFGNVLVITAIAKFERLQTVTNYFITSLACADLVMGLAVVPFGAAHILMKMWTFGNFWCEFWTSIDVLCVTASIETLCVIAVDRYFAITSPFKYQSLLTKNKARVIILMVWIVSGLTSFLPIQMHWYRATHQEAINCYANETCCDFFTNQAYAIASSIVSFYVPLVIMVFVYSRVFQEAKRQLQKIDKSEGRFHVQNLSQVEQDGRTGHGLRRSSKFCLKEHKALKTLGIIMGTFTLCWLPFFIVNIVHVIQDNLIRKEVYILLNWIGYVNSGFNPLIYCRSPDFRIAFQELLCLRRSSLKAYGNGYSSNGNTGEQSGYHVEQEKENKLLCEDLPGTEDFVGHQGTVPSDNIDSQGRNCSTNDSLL
# Sodium-dependent serotonin transporter (Homo sapiens), sequence (P31645 whole entry, looked up): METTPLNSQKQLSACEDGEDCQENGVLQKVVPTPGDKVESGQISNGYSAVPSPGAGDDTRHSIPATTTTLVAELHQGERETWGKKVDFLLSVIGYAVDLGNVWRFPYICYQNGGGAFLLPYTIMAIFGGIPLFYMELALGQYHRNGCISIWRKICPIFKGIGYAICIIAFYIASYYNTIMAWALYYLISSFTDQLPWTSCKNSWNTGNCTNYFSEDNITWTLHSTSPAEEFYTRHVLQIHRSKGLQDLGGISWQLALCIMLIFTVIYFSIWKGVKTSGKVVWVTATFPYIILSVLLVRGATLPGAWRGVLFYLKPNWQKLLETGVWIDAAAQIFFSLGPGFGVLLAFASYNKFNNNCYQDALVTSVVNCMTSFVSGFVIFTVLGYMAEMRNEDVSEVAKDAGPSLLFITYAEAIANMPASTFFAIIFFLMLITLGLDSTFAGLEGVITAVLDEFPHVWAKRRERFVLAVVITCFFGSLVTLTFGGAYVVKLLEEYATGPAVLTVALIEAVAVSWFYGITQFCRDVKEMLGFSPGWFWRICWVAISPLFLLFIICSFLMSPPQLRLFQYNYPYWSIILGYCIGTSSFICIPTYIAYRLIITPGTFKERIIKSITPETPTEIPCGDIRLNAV
# Sodium-dependent dopamine transporter (Rattus norvegicus), sequence (P23977 whole entry): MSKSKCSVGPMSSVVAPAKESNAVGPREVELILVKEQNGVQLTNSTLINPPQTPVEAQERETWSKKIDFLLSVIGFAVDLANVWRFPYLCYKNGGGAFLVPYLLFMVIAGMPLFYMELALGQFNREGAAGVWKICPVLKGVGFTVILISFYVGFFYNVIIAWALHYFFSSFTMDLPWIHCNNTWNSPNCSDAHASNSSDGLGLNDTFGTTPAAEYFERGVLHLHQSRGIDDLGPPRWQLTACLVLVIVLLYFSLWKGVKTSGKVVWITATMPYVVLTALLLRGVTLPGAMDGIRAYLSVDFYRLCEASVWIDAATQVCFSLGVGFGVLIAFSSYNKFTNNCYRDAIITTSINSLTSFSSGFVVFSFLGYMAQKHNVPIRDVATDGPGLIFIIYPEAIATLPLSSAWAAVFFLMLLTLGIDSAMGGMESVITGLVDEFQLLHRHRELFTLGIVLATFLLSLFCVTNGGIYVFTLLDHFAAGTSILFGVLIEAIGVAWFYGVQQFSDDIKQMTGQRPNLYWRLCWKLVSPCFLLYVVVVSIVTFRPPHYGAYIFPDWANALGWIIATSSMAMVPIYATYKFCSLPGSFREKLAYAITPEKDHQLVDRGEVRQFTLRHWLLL
# 5-hydroxytryptamine receptor 6 (Homo sapiens), sequence (P50406 whole entry): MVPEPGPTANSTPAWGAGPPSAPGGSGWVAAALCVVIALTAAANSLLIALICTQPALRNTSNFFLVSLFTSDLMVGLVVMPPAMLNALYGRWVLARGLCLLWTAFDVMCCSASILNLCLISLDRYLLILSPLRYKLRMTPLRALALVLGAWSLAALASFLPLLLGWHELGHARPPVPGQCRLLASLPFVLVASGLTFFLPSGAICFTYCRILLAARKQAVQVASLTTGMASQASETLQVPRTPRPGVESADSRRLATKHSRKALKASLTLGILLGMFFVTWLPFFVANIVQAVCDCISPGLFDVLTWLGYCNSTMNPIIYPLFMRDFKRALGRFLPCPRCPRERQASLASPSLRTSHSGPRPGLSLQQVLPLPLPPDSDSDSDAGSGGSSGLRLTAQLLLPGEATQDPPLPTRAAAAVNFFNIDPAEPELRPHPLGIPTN
# Beta-1 adrenergic receptor (Homo sapiens), sequence (P08588 whole entry, looked up): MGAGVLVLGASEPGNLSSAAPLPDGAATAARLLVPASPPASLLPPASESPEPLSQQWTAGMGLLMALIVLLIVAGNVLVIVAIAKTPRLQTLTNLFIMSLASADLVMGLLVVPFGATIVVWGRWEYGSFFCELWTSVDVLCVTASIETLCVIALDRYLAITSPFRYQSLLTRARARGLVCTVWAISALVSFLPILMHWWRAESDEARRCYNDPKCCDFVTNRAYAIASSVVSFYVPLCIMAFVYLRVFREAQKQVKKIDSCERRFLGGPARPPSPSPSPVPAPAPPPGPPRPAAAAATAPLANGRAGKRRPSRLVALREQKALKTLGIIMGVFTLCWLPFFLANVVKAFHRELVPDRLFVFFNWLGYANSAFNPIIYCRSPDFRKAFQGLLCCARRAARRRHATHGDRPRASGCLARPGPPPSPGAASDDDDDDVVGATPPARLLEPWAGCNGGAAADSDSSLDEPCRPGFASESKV
# Vasopressin V1b receptor, sequence (P48974 whole entry): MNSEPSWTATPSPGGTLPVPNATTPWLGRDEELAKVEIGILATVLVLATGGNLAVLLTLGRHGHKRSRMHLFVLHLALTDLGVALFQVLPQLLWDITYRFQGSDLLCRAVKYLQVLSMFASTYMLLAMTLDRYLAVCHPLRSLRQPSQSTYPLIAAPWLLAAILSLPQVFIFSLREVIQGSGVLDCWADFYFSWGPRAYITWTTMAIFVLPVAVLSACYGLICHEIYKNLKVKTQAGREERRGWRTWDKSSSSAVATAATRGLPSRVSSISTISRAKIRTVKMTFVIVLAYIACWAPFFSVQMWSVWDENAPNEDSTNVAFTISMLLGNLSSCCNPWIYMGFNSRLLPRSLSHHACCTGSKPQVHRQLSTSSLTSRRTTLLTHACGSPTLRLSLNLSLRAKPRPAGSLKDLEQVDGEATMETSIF
smiles,measurement,setting,value
CCCCCN1CCC(COc2nc3ccccc3c3c2CCCCN3)CC1,inhibition,[1],100%
same,inhibition,[2],0%
COc1[nH]c2ccc(F)cc2c1C(=O)OCC1CCN(CCNS(C)(=O)=O)CC1,Stretches,[3],16.5
same,Stretches,[4],11.5
same,Stretches,[5],11.2
same,Stretches,[6],20
CC(=O)Oc1ccccc1C(=O)O [ASPIRIN],Stretches,[7],8.7
same,Stretches,[6],25.8
CCCN1CCC(COc2nc3ccccc3c3c2CCCCN3)CC1,inhibition,[1],100%
same,inhibition,[2],55%
same,Ki,[8],12.7 nM
CCCN1CCC(COc2nc3cc(Cl)ccc3c3c2CCCCN3)CC1,inhibition,[1],98%
same,inhibition,[2],0%
CCCCN1CCC(COc2nc3ccccc3c3c2CCCCN3)CC1,inhibition,[1],100%
same,inhibition,[2],44%
same,Ki,[8],16.3 nM
CCCN1CCC(COc2nc3ccc(Cl)cc3c3c2CCCN3)CC1,inhibition,[1],100%
same,inhibition,[2],0%
C=CCN1CCC(COc2nc3ccccc3c3c2CCCN3)CC1,inhibition,[1],100%
same,inhibition,[2],31%
CN1C(C(=O)Nc2ccccn2)=C(O)c2ccccc2S1(=O)=O [PIROXICAM],Stretches,[9],2.4
same,Stretches,[6],24.6
C#CCN1CCC(COc2nc3ccccc3c3c2CCCN3)CC1,inhibition,[1],100%
same,inhibition,[2],15%
COC(=O)C(c1ccccc1)C1CCCCN1 (centres undefined) [METHYLPHENIDATE],Symptoms,[10],"Hyperactivity, irritability, stereotypy"
Cn1cc(C(=O)OCC2CCN(CCNS(C)(=O)=O)CC2)c2ccccc21,Stretches,[3],18.2
same,Stretches,[4],12.8
same,Stretches,[5],12.3
same,Stretches,[6],21.8
CN1CCC(COc2nc3ccccc3c3c2CCCN3)CC1,inhibition,[1],100%
same,inhibition,[2],52%
same,Ki,[8],79.7 nM
CCCN1CCC(COc2nc3ccccc3c3c2CCCN3)CC1,IC50,[11],9100 nM
same,IC50,[12],5000 nM
same,IC50,[13],200 nM
same,IC50,[14],0.56 nM
same,inhibition,[1],100%
same,inhibition,[2],70%
same,Ki,[8],2.89 nM
same,inhibition,[15],36%
same,inhibition,[16],20%
same,IC50,[17],3400 nM
same,inhibition,[18],12%
same,inhibition,[19],0%
same,LD50,[20],37.5 mg/kg
same,inhibition,[21],39%
same,inhibition,[22],0%
same,inhibition,[23],0%
same,inhibition,[24],70%
same,IC50,[25],> 100000 nM
same,IC50,[26],3400 nM
same,inhibition,[27],61%
same,inhibition,[28],13%
same,inhibition,[29],91%
same,inhibition,[30],0%
same,inhibition,[31],75%
same,inhibition,[32],0%
same,Symptoms,[33],Active
same,Symptoms,[34],Active
same,Stretches,[3],19
same,Stretches,[35],13.8
same,Stretches,[36],12.5
same,Stretches,[6],24.6
same,inhibition,[37],0%
same,inhibition,[38],79%
same,IC50,[39],3200 nM
same,IC50,[40],11000 nM
same,inhibition,[41],23%
same,inhibition,[42],17%
CCN1CCC(COc2nc3ccccc3c3c2CCCN3)CC1,inhibition,[1],100%
same,inhibition,[2],55%
same,Ki,[8],13.1 nM
CCCN1CCC(COc2nc3ccc(Cl)cc3c3c2CCCCN3)CC1,inhibition,[1],91%
same,inhibition,[2],5%
c1ccc2c3c(c(OCC4CCNCC4)nc2c1)CCCN3,inhibition,[1],96%
same,inhibition,[2],24%
CCCCCN1CCC(COc2nc3ccccc3c3c2CCCN3)CC1,inhibition,[1],100%
same,inhibition,[2],51%
same,Ki,[8],12.5 nM
CCN1CCC(COc2nc3ccccc3c3c2CCCCN3)CC1,inhibition,[1],100%
same,inhibition,[2],51%
same,Ki,[8],10.7 nM
CCCCN1CCC(COc2nc3ccccc3c3c2CCCN3)CC1,inhibition,[1],100%
same,inhibition,[2],77%
same,Ki,[8],10 nM
CCCCN1CCC(COc2nc3ccc(Cl)cc3c3c2CCCN3)CC1,inhibition,[1],100%
same,inhibition,[2],2%
CCCCN1CCC(COc2nc3ccc(Cl)cc3c3c2CCCCN3)CC1,inhibition,[1],92%
same,inhibition,[2],0%
